Data taken from ChEMBL document CHEMBL4041496, “Natural-Based Indirubins Display Potent Cytotoxicity toward Wild-Type and T315I-Resistant Leukemia Cell Lines” (J Nat Prod, 2016).
One block for each molecule: values may come before it. Active and inactive are the calls of the source. No rule for the calls is given here.

Legend:
KCL-22 [1] = test: Cytotoxicity against human KCL22 cells assessed as cell viability at 1 uM after 48 hrs by MTS assay relative to control; assay type: functional; details: for viability at 1 µM: Homo sapiens, KCL-22, 48 h, read-out: Activity
Outline: (§1)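 Single-concentration screen: KCL-22 cells, or KCL-22 cells expressing T315I mutant Bcr-Abl, grown in RPMI-1640 with 10% FBS. Cells were seeded at 10 000/well, held overnight at 37 °C in 5% CO2, then exposed to 1 μM compound for 48 h, with DMSO as vehicle control. Viability was read by MTS tetrazolium-to-formazan conversion, absorbance 490 nm, in triplicate.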

KCL-22 [2] = test: Cytotoxicity against human KCL22 cells harboring ABL1 T315I mutant assessed as cell viability at 1 uM after 48 hrs by MTS assay relative to control; assay type: functional; details: for viability at 1 µM: Homo sapiens, KCL-22, 48 h, read-out: Activity; outline: as §1
[3] = biological target: Proto-oncogene tyrosine-protein kinase Src (Homo sapiens, UniProt P12931); test: Inhibition of recombinant c-Src (unknown origin) after 120 mins in presence of [33P]ATP
Sequence of Proto-oncogene tyrosine-protein kinase Src (P12931 2-536 limits assumed): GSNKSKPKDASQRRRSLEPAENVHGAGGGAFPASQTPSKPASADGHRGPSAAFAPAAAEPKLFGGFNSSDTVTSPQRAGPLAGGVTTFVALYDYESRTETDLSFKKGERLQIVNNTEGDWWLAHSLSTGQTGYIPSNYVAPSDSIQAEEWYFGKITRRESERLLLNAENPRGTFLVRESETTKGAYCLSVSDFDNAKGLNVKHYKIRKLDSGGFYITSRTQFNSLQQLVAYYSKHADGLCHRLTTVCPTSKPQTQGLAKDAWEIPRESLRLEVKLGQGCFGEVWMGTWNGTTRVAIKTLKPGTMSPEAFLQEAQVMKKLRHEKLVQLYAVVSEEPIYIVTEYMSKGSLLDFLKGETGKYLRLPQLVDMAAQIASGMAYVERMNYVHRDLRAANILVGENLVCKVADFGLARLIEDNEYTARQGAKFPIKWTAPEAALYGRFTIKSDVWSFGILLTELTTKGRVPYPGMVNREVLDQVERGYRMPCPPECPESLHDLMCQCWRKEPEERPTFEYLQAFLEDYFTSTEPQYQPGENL

[4] = biological target: Tyrosine-protein kinase JAK2 (Homo sapiens, UniProt O60674); test: Inhibition of recombinant JAK2 (unknown origin) after 120 mins in presence of [33P]ATP
Sequence of Tyrosine-protein kinase JAK2 (O60674 whole entry): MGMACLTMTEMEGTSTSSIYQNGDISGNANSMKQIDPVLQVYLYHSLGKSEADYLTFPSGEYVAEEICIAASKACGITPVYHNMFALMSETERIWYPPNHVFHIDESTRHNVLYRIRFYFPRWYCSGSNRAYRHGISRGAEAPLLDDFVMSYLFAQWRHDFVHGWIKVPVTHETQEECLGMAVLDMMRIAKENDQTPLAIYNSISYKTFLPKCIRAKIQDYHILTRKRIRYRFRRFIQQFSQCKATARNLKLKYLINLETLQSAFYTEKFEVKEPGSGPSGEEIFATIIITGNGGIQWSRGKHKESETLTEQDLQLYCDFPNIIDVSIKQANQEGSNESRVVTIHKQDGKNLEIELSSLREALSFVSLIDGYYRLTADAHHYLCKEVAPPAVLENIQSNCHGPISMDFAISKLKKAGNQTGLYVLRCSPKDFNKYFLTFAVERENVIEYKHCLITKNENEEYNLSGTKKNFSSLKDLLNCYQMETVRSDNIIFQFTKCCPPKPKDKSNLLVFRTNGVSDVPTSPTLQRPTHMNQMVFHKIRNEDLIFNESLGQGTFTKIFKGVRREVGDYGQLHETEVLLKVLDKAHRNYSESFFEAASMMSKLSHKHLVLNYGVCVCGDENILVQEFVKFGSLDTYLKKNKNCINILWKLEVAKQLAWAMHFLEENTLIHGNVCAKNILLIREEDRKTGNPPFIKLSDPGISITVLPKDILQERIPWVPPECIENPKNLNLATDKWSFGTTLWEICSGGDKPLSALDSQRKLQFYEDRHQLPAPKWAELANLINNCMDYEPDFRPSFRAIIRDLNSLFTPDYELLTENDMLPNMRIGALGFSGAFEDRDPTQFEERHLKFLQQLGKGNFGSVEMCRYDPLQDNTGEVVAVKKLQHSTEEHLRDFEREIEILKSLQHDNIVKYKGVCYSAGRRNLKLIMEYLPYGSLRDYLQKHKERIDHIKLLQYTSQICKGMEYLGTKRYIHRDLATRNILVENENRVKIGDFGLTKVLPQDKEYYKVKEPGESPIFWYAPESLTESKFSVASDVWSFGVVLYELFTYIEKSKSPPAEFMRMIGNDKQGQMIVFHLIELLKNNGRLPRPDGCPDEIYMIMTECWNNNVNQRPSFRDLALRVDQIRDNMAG

[5] = biological target: Tyrosine-protein kinase ABL1 (Homo sapiens, UniProt P00519, T315I); test: Inhibition of recombinant ABL1 T315I mutant (unknown origin) after 120 mins in presence of [33P]ATP
Aurora kinase A = biological target: T1, Aurora kinase A (Homo sapiens, UniProt O14965); test: Inhibition of recombinant Aurora A (unknown origin) after 120 mins in presence of [33P]ATP
T1 sequence (O14965 whole entry): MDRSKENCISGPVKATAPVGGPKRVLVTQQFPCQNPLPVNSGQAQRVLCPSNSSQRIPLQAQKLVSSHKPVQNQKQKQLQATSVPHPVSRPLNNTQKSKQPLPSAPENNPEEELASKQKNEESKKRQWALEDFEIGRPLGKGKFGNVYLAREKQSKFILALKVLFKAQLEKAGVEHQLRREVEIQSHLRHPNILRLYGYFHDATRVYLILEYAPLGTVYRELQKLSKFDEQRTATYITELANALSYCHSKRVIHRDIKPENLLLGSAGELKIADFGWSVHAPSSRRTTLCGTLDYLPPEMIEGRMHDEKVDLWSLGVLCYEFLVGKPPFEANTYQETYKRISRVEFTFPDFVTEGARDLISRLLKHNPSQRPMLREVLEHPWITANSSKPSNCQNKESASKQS

[6] = biological target: Tyrosine-protein kinase ABL1 (Homo sapiens, UniProt P00519); test: Inhibition of recombinant ABL1 (unknown origin) after 120 mins in presence of [33P]ATP
KCL-22 [7] = test: Cytotoxicity against human KCL22 cells assessed as reduction in cell viability after 48 hrs by MTS assay; assay type: functional, cell-based
KCL-22 [8] = test: Cytotoxicity against human KCL22 cells harboring ABL1 T315I mutant assessed as reduction in cell viability after 48 hrs by MTS assay; assay type: functional, cell-based; details: KCL-22, 48 h
KCL-22 [9] = test: Cytotoxicity against human KCL22 cells harboring ABL1 T315I mutant assessed as reduction in cell viability at 1 uM after 48 hrs by MTS assay; assay type: functional, cell-based; outline: as §1
KCL-22 [10] = test: Cytotoxicity against human KCL22 cells assessed as reduction in cell viability at 1 uM after 48 hrs by MTS assay; assay type: functional, cell-based; outline: as §1

SMILES: O=C(NC(Cl)(Cl)Cl)O/N=C1/C(=C2/C(=O)Nc3cc(Br)ccc32)Nc2ccccc21
viability at 1 µM (KCL-22 [1]): > 50% | viability at 1 µM (KCL-22 [2]): > 50%

IC50 [3]: 1.7 nM | IC50 [4]: > 10000 nM | IC50 [5]: > 10000 nM | IC50 (Aurora kinase A): 330 nM | IC50 [6]: 468 nM
SMILES: COCCN1CCN(CCO/N=C2/C(=C3/C(=O)Nc4cc(Br)ccc43)Nc3ccccc32)CC1 [listing 1 of 2 here]
Activity (KCL-22 [1]): >50% | Activity (KCL-22 [2]): <50%

SMILES: CN1CCN(CCO/N=C2/C(=C3/C(=O)Nc4cc(Br)ccc43)Nc3ccccc32)CC1 [listing 1 of 2 here]
viability at 1 µM (KCL-22 [1]): < 50% | viability at 1 µM (KCL-22 [2]): > 50% | IC50 (KCL-22 [7]; kcl-22): 500 nM

SMILES: CC(=O)O/N=C1/C(=C2/C(=O)Nc3cc(Br)ccc32)Nc2ccccc21 [6-BROMOINDIRUBIN-3'-ACETOXIME]
viability at 1 µM (KCL-22 [1]): > 50% | viability at 1 µM (KCL-22 [2]): > 50%

SMILES: O=C1Nc2cc(Br)ccc2/C1=C1/Nc2ccccc2C1=O
viability at 1 µM (KCL-22 [1]): > 50% | viability at 1 µM (KCL-22 [2]): > 50%

SMILES: O=C1Nc2cc(Br)ccc2/C1=C1/Nc2ccccc2/C1=N\OCCN1CCN(CCOCCO)CC1 [listing 1 of 2 here]
viability at 1 µM (KCL-22 [1]): > 50% | viability at 1 µM (KCL-22 [2]): < 50%

SMILES: N#Cc1ccc(NC(=O)O/N=C2/C(=C3/C(=O)Nc4cc(Br)ccc43)Nc3ccccc32)cc1
viability at 1 µM (KCL-22 [1]): > 50% | viability at 1 µM (KCL-22 [2]): > 50%

IC50 [3]: 0.61 nM | IC50 [4]: 589 nM | IC50 [5]: 194 nM | IC50 [6]: 10.2 nM
SMILES: CN(CCO/N=C1/C(=C2/C(=O)Nc3cc(Br)ccc32)Nc2ccccc21)CC(O)CO (stereo unspecified) [listing 1 of 2 here]
viability at 1 µM (KCL-22 [1]): < 50% | viability at 1 µM (KCL-22 [2]): < 50%

IC50 [3]: 0.83 nM | IC50 [4]: > 10000 nM | IC50 [5]: 5160 nM | IC50 (Aurora kinase A): 14.9 nM | IC50 [6]: 34.1 nM
SMILES: O=C1Nc2cc(Br)ccc2/C1=C1/Nc2ccccc2/C1=N\OCCN1CCN(CCOCCO)CC1 [listing 2 of 2 here]
Activity (KCL-22 [1]): >50% | Activity (KCL-22 [2]): >50%

SMILES: O=C1Nc2cc(Br)ccc2/C1=C1/Nc2ccccc2/C1=N\OCC(O)CO (stereo unspecified)
viability at 1 µM (KCL-22 [1]): < 50% | viability at 1 µM (KCL-22 [2]): > 50% | IC50 (KCL-22 [7]; Homo sapiens, KCL-22, 48 h): 750 nM

SMILES: CCCCCNC(=O)O/N=C1/C(=C2/C(=O)Nc3cc(Br)ccc32)Nc2ccccc21
viability at 1 µM (KCL-22 [1]): > 50% | viability at 1 µM (KCL-22 [2]): > 50%

SMILES: O=C1Nc2cc(Br)ccc2/C1=C1/Nc2ccccc2/C1=N\OCCN1CCN(CCO)CC1 [listing 1 of 2 here]
viability at 1 µM (KCL-22 [1]): > 50% | viability at 1 µM (KCL-22 [2]): > 50%

IC50 [3]: < 0.5 nM | IC50 [4]: 224 nM | IC50 [5]: 9.4 nM | IC50 (Aurora kinase A): 7.1 nM | IC50 [6]: 0.87 nM
SMILES: O=C1Nc2cc(Br)ccc2/C1=C1/Nc2ccccc2/C1=N\OCCN1CCNCC1 [listing 1 of 2 here]
viability at 1 µM (KCL-22 [1]): < 50% | viability at 1 µM (KCL-22 [2]): < 50% | IC50 (KCL-22 [7]; kcl-22): 330 nM | IC50 (KCL-22 [8]): 430 nM

IC50 [3]: 4.9 nM | IC50 [4]: 7460 nM | IC50 [5]: 4560 nM | IC50 (Aurora kinase A): 79 nM | IC50 [6]: 106 nM
SMILES: O=C1Nc2cc(Br)ccc2/C1=C1/Nc2ccccc2/C1=N\OCCN1CCCC1 [listing 1 of 2 here]
Activity (KCL-22 [1]): <50% | Activity (KCL-22 [2]): <50%

SMILES: O=C1Nc2cc(Br)ccc2/C1=C1/Nc2ccccc2/C1=N\OCCN1CCNCC1 [listing 2 of 2 here]
Activity (KCL-22 [1]): <50% | Activity (KCL-22 [2]): >50% | IC50 (KCL-22 [7]; kcl-22): 780 nM

IC50 [3]: 3.9 nM | IC50 [4]: > 10000 nM | IC50 [5]: > 10000 nM | IC50 (Aurora kinase A): > 10000 nM | IC50 [6]: 3440 nM
SMILES: COCCN1CCN(CCO/N=C2/C(=C3/C(=O)Nc4cc(Br)ccc43)Nc3ccccc32)CC1 [listing 2 of 2 here]
viability at 1 µM (KCL-22 [1]): > 50% | viability at 1 µM (KCL-22 [2]): < 50%

SMILES: O=C1Nc2cc(Br)ccc2/C1=C1/Nc2ccccc2/C1=N\O [6BIO]
viability at 1 µM (KCL-22 [1]): > 50% | viability at 1 µM (KCL-22 [2]): > 50%

IC50 [3]: 2.2 nM | IC50 [4]: 4410 nM | IC50 [5]: 5940 nM | IC50 (Aurora kinase A): 175 nM
SMILES: O=C1Nc2cc(Br)ccc2/C1=C1/Nc2ccccc2/C1=N\OCCN1CCCC1 [listing 2 of 2 here]
viability at 1 µM (KCL-22 [1]): < 50% | viability at 1 µM (KCL-22 [2]): < 50%

SMILES: CC(=O)c1ccc(NC(=O)O/N=C2/C(=C3/C(=O)Nc4cc(Br)ccc43)Nc3ccccc32)cc1
viability at 1 µM (KCL-22 [1]): > 50% | viability at 1 µM (KCL-22 [2]): > 50%

SMILES: CN1CCN(CCO/N=C2/C(=C3/C(=O)Nc4cc(Br)ccc43)Nc3ccccc32)CC1 [listing 2 of 2 here]
Activity (KCL-22 [1]): <50% | Activity (KCL-22 [2]): >50% | IC50 (KCL-22 [7]; Homo sapiens, KCL-22, 48 h): 900 nM

SMILES: CN1C(=O)/C(=C2\Nc3ccccc3\C2=N/O)c2ccc(Br)cc21
viability at 1 µM (KCL-22 [1]): > 50% | viability at 1 µM (KCL-22 [2]): > 50%

IC50 [3]: < 0.5 nM | IC50 [4]: 551 nM | IC50 [5]: 178 nM | IC50 (Aurora kinase A): 9.7 nM | IC50 [6]: 7.2 nM
SMILES: CN(CCO/N=C1/C(=C2/C(=O)Nc3cc(Br)ccc32)Nc2ccccc21)CC(O)CO (stereo unspecified) [listing 2 of 2 here]
Activity (KCL-22 [1]): <50% | Activity (KCL-22 [2]): <50%

SMILES: O=C1Nc2cc(Br)ccc2/C1=C1/Nc2ccccc2/C1=N\OCCN1CCN(CCO)CC1 [listing 2 of 2 here]
Activity (KCL-22 [1]): <50% | Activity (KCL-22 [2]): >50% | IC50 (KCL-22 [7]; Homo sapiens, KCL-22, 48 h): 830 nM

SMILES: O=C1Nc2c(cccc2C(F)(F)F)/C1=C1/Nc2ccc(C(=O)O)cc2/C1=N\OCCN1CCNCC1
Activity (KCL-22 [9]): inactive | Activity (KCL-22 [10]): inactive

SMILES: CN1C(=O)/C(=C2\Nc3ccccc3\C2=N/O)c2cccc(I)c21
Activity (KCL-22 [9]): inactive | Activity (KCL-22 [10]): inactive

SMILES: CN1C(=O)/C(=C2\Nc3ccccc3\C2=N/OCCN2CCNCC2)c2cccc(Br)c21
Activity (KCL-22 [9]): inactive | Activity (KCL-22 [10]): inactive

SMILES: O=C1Nc2c(cccc2C(F)(F)F)/C1=C1/Nc2ccccc2/C1=N\OCCN1CCNCC1
Activity (KCL-22 [9]): inactive | Activity (KCL-22 [10]): inactive

SMILES: COC(=O)c1ccc2c(c1)N/C(=C1\C(=O)Nc3c1cccc3C(F)(F)F)C2=O
Activity (KCL-22 [9]): inactive | Activity (KCL-22 [10]): inactive

SMILES: CCN(CC)C(=O)O/N=C1/C(=C2/C(=O)Nc3cc(Br)ccc32)Nc2ccccc21
viability at 1 µM (KCL-22 [1]): > 50% | viability at 1 µM (KCL-22 [2]): > 50%

SMILES: COC(=O)c1ccc2c(c1)NC(=C1\C(=O)Nc3c(Br)cccc31)/C2=N/OCCN1CCNCC1
Activity (KCL-22 [9]): inactive | Activity (KCL-22 [10]): inactive

SMILES: O=C1Nc2cc(Br)c([N+](=O)[O-])cc2/C1=C1/Nc2ccccc2/C1=N\O
Activity (KCL-22 [9]): inactive | Activity (KCL-22 [10]): inactive

SMILES: O=C1Nc2c(Br)cccc2/C1=C1/Nc2ccc(C(=O)O)cc2/C1=N\OCCN1CCNCC1
Activity (KCL-22 [9]): inactive | Activity (KCL-22 [10]): inactive

SMILES: O=C1Nc2c(Br)cccc2/C1=C1/Nc2ccc(-c3nnn[nH]3)cc2/C1=N\O
Activity (KCL-22 [9]): inactive | Activity (KCL-22 [10]): inactive
